Measurements taken from ChEMBL document CHEMBL1127078, “Fluorocyclopropyl quinolones. 1. Synthesis and structure-activity relationships of 1-(2-fluorocyclopropyl)-3-pyridonecarboxylic acid antibacterial agents” (J Med Chem, 1993).
Converted amounts (≈) assume the structure as drawn.

Columns and labels:
[1] = test system: Escherichia coli; experiment: Tested for minimum inhibitory concentration against Escherichia coli KL16; assay type: functional
In short: (§1)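 Twofold broth microdilution in Mueller-Hinton broth, inoculum approximately 10^6 cfu/mL. Plates incubated 18 h at 37 °C. MIC taken as the lowest concentration preventing visible bacterial growth.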

[2] = test system: Escherichia coli; experiment: (§2) Dose required to inhibit DNA gyrase in Escherichia coli; assay type: functional; details: read-out: ID50 (the source's name)
[3] = Partition coefficient of the compound; assay type: ADME; details: CHCl3-0.1 M phosphate buffer (pH 7.4)
In short: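 Shake-flask distribution between CHCl3 and 0.1 M sodium phosphate buffer pH 7.4, each phase presaturated with the other. About 1–2 mg sample dissolved in the aqueous phase and its UV maximum absorbance recorded. Equal 10 mL volumes shaken 30 min at room temperature, then left 1 h to separate. Aqueous-layer UV maximum re-read. P' calculated as a ratio of the absorbance readings.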

[4] = test system: Enterobacter cloacae; experiment: (§3) Tested for minimum inhibitory concentration against Enterobacter cloacae 03400; assay type: functional; in short: as §1
[5] = test system: Pseudomonas aeruginosa; experiment: Tested for minimum inhibitory concentration against Pseudomonas aeruginosa 32121; assay type: functional; in short: as §1
[6] = test system: Streptococcus pyogenes; experiment: Tested for minimum inhibitory concentration against Streptococcus pyogenes G-36; assay type: functional; in short: as §1
[7] = test system: Escherichia coli; experiment: Tested for minimum inhibitory concentration against Escherichia coli NIHJ; assay type: functional; in short: as §1
[8] = test system: Staphylococcus aureus; experiment: Tested for minimum inhibitory concentration against Staphylococcus aureus 209P; assay type: functional; in short: as §1
[9] = test system: Enterococcus faecalis; experiment: Tested for minimum inhibitory concentration against Enterococcus faecalis ATCC 19433; assay type: functional; in short: as §1
[10] = test system: Proteus vulgaris; experiment: Tested for minimum inhibitory concentration against Proteus vulgaris 08601; assay type: functional; in short: as §1
[11] = test system: Klebsiella pneumoniae; experiment: Tested for minimum inhibitory concentration against Klebsiella pneumoniae; assay type: functional; in short: as §1
[12] = test system: Staphylococcus aureus; experiment: Tested for minimum inhibitory concentration against Staphylococcus aureus Smith; assay type: functional; in short: as §1
[13] = test system: Staphylococcus epidermidis; experiment: Tested for minimum inhibitory concentration against Staphylococcus epidermidis 56556; assay type: functional; in short: as §1
[14] = test system: Enterobacter cloacae; experiment: as §3; assay type: functional; remark: listed apart in the source
[15] = test system: Escherichia coli; experiment: Tested for minimum inhibitory concentration against Escherichia coli KL-16; assay type: functional; in short: as §1
[16] = target: DNA gyrase (Escherichia coli) (UniProt P0AES6+P0AES4); experiment: as §2; assay type: protein-complex assay
[17] = Pseudomonas aeruginosa, read-out: MIC
[18] = Escherichia coli, read-out: MIC
[19] = Proteus vulgaris, read-out: MIC

Row | Structure (SMILES) | MIC [11] | MIC [6] [µg/mL] | MIC [8] [µg/mL] | MIC [9] [µg/mL] | MIC [10, 19] [µg/mL] | MIC [12] | MIC [13] [µg/mL] | MIC [5] | other results
1 | CN1CCN(c2cc3c(cc2F)c(=O)c(C(=O)O)cn3C2CC2)CC1 | – | – | – | – | – | – | – | – | MIC [1]: 0.05 µg/mL (≈ 0.145 µM); IC50 [2]: 0.47 µg/mL (≈ 1.36 µM); P' [3]: 20
2 | O=C(O)c1cn(C2CC2F)c2cc(N3CCNCC3)c(F)cc2c1=O (stereo in doubt; 24) | – | 1.56 (≈ 4.47 µM) | 0.1 (≈ 0.286 µM) | 1.56 (≈ 4.47 µM) | ≤ 0.05 | 0.1 µg/mL (≈ 0.286 µM) | 0.2 (≈ 0.573 µM) | – | MIC [4]: ≤ 0.05 µg/mL; MIC [5, 17]: ≤ 0.05 µg/mL; MIC [7, 18]: ≤ 0.05 µg/mL; MIC ([11]; Klebsiella pneumoniae, read-out: MIC): ≤ 0.05 µg/mL; P' [3]: 0.16
3 | O=C(O)c1cn(C2CC2F)c2cc(N3CCNCC3)c(F)cc2c1=O (stereo in doubt; 25) | 0.1 µg/mL (≈ 0.286 µM) | 50 (≈ 143 µM) | 0.78 (≈ 2.23 µM) | 12.5 (≈ 35.8 µM) | – | 0.39 µg/mL (≈ 1.12 µM) | 0.78 (≈ 2.23 µM) | 0.1 µg/mL (≈ 0.286 µM) | –
4 | CN1CCN(c2cc3c(cc2F)c(=O)c(C(=O)O)cn3C2CC2F)CC1 (stereo in doubt; 26) [listing 2 of 2 here] | – | – | – | – | – | – | – | – | ID50 [16]: 0.31 µg/mL (≈ 0.853 µM)
5 | CN1CCN(c2cc3c(cc2F)c(=O)c(C(=O)O)cn3C2CC2F)CC1 (stereo in doubt; 27) [listing 2 of 2 here] | – | – | – | – | – | – | – | – | ID50 [16]: 0.92 µg/mL (≈ 2.53 µM)
6 | O=C(O)c1cn(C2CC2F)c2c(F)c(N3CCNCC3)c(F)cc2c1=O (stereo in doubt; 28) | <=0.05 ug ml-1 | 0.78 (≈ 2.12 µM) | 0.1 (≈ 0.272 µM) | 1.56 (≈ 4.25 µM) | – | 0.1 µg/mL (≈ 0.272 µM) | 0.2 (≈ 0.544 µM) | <=0.05 ug ml-1 | MIC [7]: <=0.05 ug ml-1
7 | O=C(O)c1cn(C2CC2F)c2c(F)c(N3CCNCC3)c(F)cc2c1=O (stereo in doubt; 29) | 0.2 µg/mL (≈ 0.544 µM) | 50 (≈ 136 µM) | 1.56 (≈ 4.25 µM) | 25 (≈ 68.1 µM) | ≤ 0.05 | 0.78 µg/mL (≈ 2.12 µM) | 3.13 (≈ 8.52 µM) | 0.39 µg/mL (≈ 1.06 µM) | MIC [4]: ≤ 0.05 µg/mL; MIC [7, 18]: 0.1 µg/mL (≈ 0.272 µM)
8 | CN1CCN(c2c(F)cc3c(=O)c(C(=O)O)cn(C4CC4F)c3c2F)CC1 (stereo in doubt; 30) | <=0.05 ug ml-1 | 3.13 (≈ 8.21 µM) | 0.1 (≈ 0.262 µM) | 0.78 (≈ 2.05 µM) | – | <=0.05 ug ml-1 | 0.2 (≈ 0.524 µM) | 0.1 µg/mL (≈ 0.262 µM) | –
9 | CN1CCN(c2c(F)cc3c(=O)c(C(=O)O)cn(C4CC4F)c3c2F)CC1 (stereo in doubt; 31) | 0.2 µg/mL (≈ 0.524 µM) | 100 (≈ 262 µM) | 1.56 (≈ 4.09 µM) | 25 (≈ 65.6 µM) | ≤ 0.05 | 1.56 µg/mL (≈ 4.09 µM) | 3.13 (≈ 8.21 µM) | 0.78 µg/mL (≈ 2.05 µM) | MIC [4]: ≤ 0.05 µg/mL; MIC [7, 18]: ≤ 0.05 µg/mL

Second part, led by results:

Row | MIC [11] | Structure (SMILES) | MIC [6] [µg/mL] | MIC [8] [µg/mL] | MIC [9] [µg/mL] | MIC [10, 19] [µg/mL] | MIC [12] | MIC [13] [µg/mL] | MIC [5] | other results
10 | <=0.05 ug ml-1 | CN1CCN(c2cc3c(cc2F)c(=O)c(C(=O)O)cn3C2CC2F)CC1 (stereo in doubt; 26) [listing 1 of 2 here] | 1.56 (≈ 4.29 µM) | 0.1 (≈ 0.275 µM) | 0.78 (≈ 2.15 µM) | ≤ 0.05 | <=0.05 ug ml-1 | 0.1 (≈ 0.275 µM) | – | MIC [5, 17]: 0.2 µg/mL (≈ 0.55 µM); MIC [7]: ≤ 0.05 µg/mL; MIC [14]: ≤ 0.05 µg/mL; MIC [15, 18]: 0.05 µg/mL (≈ 0.138 µM); P' [3]: 7
11 | 0.2 µg/mL (≈ 0.55 µM) | CN1CCN(c2cc3c(cc2F)c(=O)c(C(=O)O)cn3C2CC2F)CC1 (stereo in doubt; 27) [listing 1 of 2 here] | 50 (≈ 138 µM) | 0.78 (≈ 2.15 µM) | 12.5 (≈ 34.4 µM) | – | 0.39 µg/mL (≈ 1.07 µM) | 0.78 (≈ 2.15 µM) | 0.39 µg/mL (≈ 1.07 µM) | MIC [10]: 0.1 µg/mL (≈ 0.275 µM); MIC [15]: 0.1 µg/mL (≈ 0.275 µM)
